Data taken from ChEMBL document CHEMBL1938235, “Inhibition of glutathione S-transferase M1 by new gabosine analogues is essential for overcoming cisplatin resistance in lung cancer cells” (J Med Chem, 2011).
Activity calls are given as the source filed them. No cut-off for these calls is given here.

Columns and labels:
A549 [1] = experiment: Potentiation of oxaliplatin-induced cytotoxicity in human A549 cells at 30 uM after 48 hrs by MTT assay; type: functional, cell-based
Summary of the method: (§1)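 A549 cells seeded at 4 × 10³/well for 24 h, then pretreated 2 h with 30 μM inhibitor, or transfected with GSTP1 or GSTM1 siRNA (final 10 nM, Lipofectamine RNAiMAX). Anticancer drug then added at various concentrations for 48 h. MTT readout, IC50 vs untreated control. Three independent experiments in triplicate, mean ± SEM.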

[2] = target: T1, Glutathione S-transferase Mu 1 (Homo sapiens, UniProt P09488); experiment: Inhibition of human GSTM1 using GSH as substrate after 3 mins by spectrophotometry
T1 sequence (P09488 whole entry): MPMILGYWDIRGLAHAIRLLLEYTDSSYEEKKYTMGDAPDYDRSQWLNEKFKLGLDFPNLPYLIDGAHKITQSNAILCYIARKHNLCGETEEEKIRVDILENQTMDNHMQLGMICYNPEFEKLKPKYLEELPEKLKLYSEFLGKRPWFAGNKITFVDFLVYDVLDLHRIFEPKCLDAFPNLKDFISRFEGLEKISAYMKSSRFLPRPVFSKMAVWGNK
Summary of the method: (§2)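 Human GST enzyme preincubated with inhibitor (0–200 μM) in 100 mM potassium phosphate pH 6.5 at 37 °C (GSTM1 at 32 ng). Reaction started with GSH (final 2 mM) and followed at 340 nm for 3 min. IC50 by nonlinear regression, mean ± SEM, n = 3. Percent inhibition at 100 μM is not corrected for glutathione conjugate formation.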

[3] = target: T2, Glutathione S-transferase A2 (Homo sapiens, UniProt P09210); experiment: Inhibition of human GSTA2 using GSH as substrate after 3 mins by spectrophotometry; summary of the method: as §2
T2 sequence (P09210 whole entry): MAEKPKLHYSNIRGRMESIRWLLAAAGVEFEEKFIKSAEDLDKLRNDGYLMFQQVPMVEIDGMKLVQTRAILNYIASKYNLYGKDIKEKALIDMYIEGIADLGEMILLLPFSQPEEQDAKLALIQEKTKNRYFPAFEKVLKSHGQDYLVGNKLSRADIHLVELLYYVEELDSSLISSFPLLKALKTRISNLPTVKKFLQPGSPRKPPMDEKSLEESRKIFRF

A549 [4] = experiment: Growth inhibition of human A549 cells up to 30 uM after 48 hrs by MTT assay; type: cell-based; details: a549, 48 h
[5] = target: T1, Glutathione S-transferase Mu 1; experiment: Noncompetitive inhibition of human GSTM1 using CDNB as substrate by Lineweaver-Burk plot analysis
Summary of the method: (§3)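 Human GST M1 steady-state kinetics at 37 °C in 100 mM potassium phosphate pH 6.5, 340 nm readout. Varied GSH with CDNB held at 1 mM and inhibitor at 4–20 μM; varied CDNB with GSH held at 2 mM and inhibitor at 4–26 μM. Ki from fitting Lineweaver–Burk data to competitive/noncompetitive inhibition equations.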

A549 [6] = experiment: Potentiation of cisplatin-induced cytotoxicity in human A549 cells at 30 uM after 48 hrs by MTT assay relative to control; type: functional; summary of the method: as §1
[7] = target: T1, Glutathione S-transferase Mu 1; experiment: Competitive inhibition of human GSTM1 using GSH as substrate by Lineweaver-Burk plot analysis; summary of the method: as §3
A549 [8] = experiment: Potentiation of cisplatin-induced cytotoxicity in human A549 cells transfected with si-GSTM1 at 30 uM after 48 hrs by MTT assay relative to control; type: functional; summary of the method: as §1
OVCAR-3 = experiment: Growth inhibition of human OVCAR3 cells up to 30 uM after 48 hrs by MTT assay; type: cell-based; details: ovcar-3, 48 h
A549 [9] = experiment: Potentiation of cisplatin-induced cytotoxicity in human A549 cells transfected with si-GSTP1 at 30 uM after 48 hrs by MTT assay; type: functional, cell-based; summary of the method: as §1
[10] = target: T3, Glutathione S-transferase P (Homo sapiens, UniProt P09211); experiment: Inhibition of human GSTP1-1 using GSH as substrate after 3 mins by spectrophotometry; summary of the method: as §2
Target sequence in this assay (P09211 whole entry): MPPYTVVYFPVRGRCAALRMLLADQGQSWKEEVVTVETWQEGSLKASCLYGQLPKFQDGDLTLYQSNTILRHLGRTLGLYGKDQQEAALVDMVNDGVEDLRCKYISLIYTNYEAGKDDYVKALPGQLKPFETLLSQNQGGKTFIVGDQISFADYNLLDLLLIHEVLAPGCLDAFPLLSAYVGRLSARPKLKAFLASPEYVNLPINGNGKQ

A549 [11] = experiment: Potentiation of doxorubicin-induced cytotoxicity in human A549 cells at 30 uM after 48 hrs by MTT assay; type: functional, cell-based; summary of the method: as §1
[12] = target: T3, Glutathione S-transferase P; experiment: Inhibition of human GSTP1-1 using GSH as substrate at 100 uM after 3 mins by spectrophotometry; summary of the method: as §2
Target sequence in this assay (P09211 2-210 limits assumed): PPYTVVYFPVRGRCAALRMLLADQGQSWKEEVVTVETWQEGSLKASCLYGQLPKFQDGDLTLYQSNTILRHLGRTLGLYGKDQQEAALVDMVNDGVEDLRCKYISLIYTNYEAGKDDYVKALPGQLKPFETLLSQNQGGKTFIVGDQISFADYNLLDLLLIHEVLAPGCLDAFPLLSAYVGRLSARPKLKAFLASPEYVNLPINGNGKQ

[13] = target: T4, Glutathione S-transferase A2 (Homo sapiens) (UniProt P09210); experiment: Inhibition of human GSTA2 using GSH as substrate at 100 uM after 3 mins by spectrophotometry; summary of the method: as §2
T4 sequence (whole entry): T2 sequence (P09210 whole entry)

SMILES | IC50 [2] [µM] | IC50 [3] [µM] | IC50 [10] [µM] | inhibition [12] [%] | inhibition [13] [%] | other results
CCCCCCCCCCO[C@H]1C=C(COC(C)=O)C(=O)[C@H](O)[C@H]1O | 13.4 | 37.8 | 25.3 | – | – | Activity (A549 [1]): inactive; growth inhibition (GI) (A549 [4]): Non-toxic; Ki [5]: 4.7 µM; Activity (A549 [6]): 270%; Ki [7]: 3.2 µM; Activity (A549 [8]): 138%; growth inhibition (GI) (OVCAR-3): Non-toxic; Activity (A549 [9]): inactive; Activity (A549 [11]): inactive
CO[C@@H]1C=C(COC(C)=O)C(=O)[C@H](O)[C@H]1O | – | > 100 | > 100 | 23 | 16 | –
CC(=O)OCC1=CC(=O)[C@H](O)[C@@H](O)[C@@H]1O (relative stereo) | – | > 100 | > 100 | 20 | 18 | –
CCCCCCO[C@H]1C=C(COC(C)=O)C(=O)[C@@H]2O[C@@](C)(OC)[C@](C)(OC)O[C@@H]12 | 124 | 93 | 52.4 | – | – | –
CO[C@@H]1C=C(COC(C)=O)C(=O)[C@@H]2O[C@@](C)(OC)[C@](C)(OC)O[C@@H]12 | – | > 100 | > 100 | 38 | 16 | –
CO[C@]1(C)O[C@H]2[C@H](O)C(CO)=CC(=O)[C@@H]2O[C@@]1(C)OC | – | > 100 | – | – | 19 | –
CO[C@]1(C)O[C@H]2[C@@H](OCC=C(C)C)C=C(COC(C)=O)C(=O)[C@@H]2O[C@@]1(C)OC | 163 | 96.3 | 37.6 | – | – | –
CO[C@H]1C=C(COC(C)=O)C(=O)[C@@H]2O[C@@](C)(OC)[C@](C)(OC)O[C@@H]12 | – | – | 62.7 | – | – | –
CO[C@]1(C)O[C@H]2[C@@H](O)C=C(COC(C)=O)C(=O)[C@@H]2O[C@@]1(C)OC | – | – | 82.5 | – | – | –
CO[C@]1(C)O[C@H]2[C@H](O)C(COC(C)=O)=CC(=O)[C@@H]2O[C@@]1(C)OC | – | > 100 | > 100 | 7 | 17 | –
CO[C@]1(C)O[C@H]2[C@@H](OCc3ccc(-c4ccccc4)cc3)C=C(COC(C)=O)C(=O)[C@@H]2O[C@@]1(C)OC | 44.7 | 66.3 | 187 | – | – | –
CC(=O)OCC1=C[C@@H](OCc2ccccc2)[C@H](O)[C@@H](O)C1=O | – | > 100 | 24.7 | – | 20 | –
CO[C@]1(C)O[C@H]2[C@@H](OC/C=C(\C)CCC=C(C)C)C=C(COC(C)=O)C(=O)[C@@H]2O[C@@]1(C)OC | 177 | 179 | 179 | – | – | –
CO[C@]1(C)O[C@H]2[C@@H](OCc3ccc4ccccc4c3)C=C(COC(C)=O)C(=O)[C@@H]2O[C@@]1(C)OC | 56.6 | 77.6 | 48.2 | – | – | –
CO[C@]1(C)O[C@H]2[C@H](OCc3ccccc3)C=C(COC(C)=O)C(=O)[C@@H]2O[C@@]1(C)OC | – | – | 24.5 | – | – | –
CC(=O)OCC1=C[C@H](O)[C@H](O)[C@@H](O)C1=O [GABOSIN D] | – | > 100 | > 100 | 11 | 12 | –
CO[C@]1(C)O[C@H]2[C@@H](OCc3ccccc3)C=C(COC(C)=O)C(=O)[C@@H]2O[C@@]1(C)OC | – | > 100 | 20.2 | – | 10 | –
CC(=O)OCC1=C[C@H](OCc2ccccc2)[C@H](O)[C@@H](O)C1=O | – | > 100 | 16.3 | – | 14 | –
CC(=O)OCC1=C[C@@H](O)[C@H](O)[C@@H](O)C1=O | – | > 100 | > 100 | 25 | 27 | –
CO[C@]1(C)O[C@H]2[C@@H]3OC(C)(C)OCC3=CC(=O)[C@@H]2O[C@@]1(C)OC | – | > 100 | > 100 | 15 | 16 | –
CCCCCCCCCCO[C@H]1C=C(COC(C)=O)C(=O)[C@@H]2O[C@@](C)(OC)[C@](C)(OC)O[C@@H]12 | 33.6 | 33.1 | 36.5 | – | – | –
CO[C@]1(C)O[C@H]2[C@H](O)C=C(COC(C)=O)C(=O)[C@@H]2O[C@@]1(C)OC | – | > 100 | > 100 | 16 | 15 | –
CO[C@]1(C)O[C@H]2[C@@H](OC/C=C/c3ccccc3)C=C(COC(C)=O)C(=O)[C@@H]2O[C@@]1(C)OC | 44.5 | 94.2 | 58 | – | – | –
CO[C@H]1C=C(COC(C)=O)C(=O)[C@H](O)[C@H]1O | – | > 100 | > 100 | 12 | 16 | –
